Assay outcomes as filed in PubChem BioAssay.
Only some compounds are listed: those with a hit (about 2.7% of all), similar ones and a draw of the others.
MC4R antag cAMP – human MC4R antagonism in cAMP assay | 0.48% of 360,000 active | AID 540295 | inhibition, % at 6.5 µM | MC4R-expressing cells, MTII-stimulated cAMP, LANCE TR-FRET;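 active means inhibition above its plate's cutoff, the mean of tested wells on that plate plus 3 SD, cut at about 29% in these data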;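 further: 0% = Melanotan II alone and 100% = Melanotan II plus saturating MCL0020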
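System – human MC4R-expressing U2OS cells · Also added – Melanotan II · Dosing – one concentration, 6.5 µM nominal · Timing – 30-min compound, 1-h challenge, 1-h detection, room temperature · Measured by – Eu-cAMP/anti-cAMP TR-FRET, emission 671 nm · Replicates – singlicate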
Lipid droplet – modulators of hepatic lipid droplet formation | AML12 mouse hepatocytes, oleate lipid droplets, BODIPY imaging | inhibition, % at 6.5 µM | 0.4% of 240,000 active | AID 1656;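 active means lipid droplet intensity inhibited by at least 50%, with more than 500 cells counted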
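material = mouse AML12 hepatocyte cell line, fixed after treatment | also added = 100 µM oleic acid challenge | doses = compound at 6.5 µM only | schedule = overnight exposure | technique = Image-based BODIPY and DAPI two-channel analysis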
NTR1 agonist – agonists of human neurotensin receptor NTR1. P30989. NTR1-U2OS beta-arrestin-GFP spot imaging, agonist mode. activation, % at 20 µM. 0.17% of 330,000 active;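 active means activation at or above 40% of the spot to cytoplasm intensity ratio, with at least 20 cells analyzed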;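 further: 0% = DMSO without peptide and 100% = 100 nM NTR1 peptide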
PREPL inh – inhibits the human prolyl oligopeptidase-like enzyme; Q4J6C6; recombinant PREPL, fluorescence polarization activity-based probe; inhibition, % at 5.96 µM; 0.68% of 320,000 active; AID 2751; in the data active means inhibition above about 43%;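 further: 0% = enzyme with DMSO and 100% = wells lacking enzyme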
MC4R barr agon – agonists of human melanocortin 4 receptor (MC4R) beta-arrestin. 0.98% of 360,000 active. activation, % at 8.9 µM. U2OS MC4R beta-arrestin complementation, luminescence; percent of melanotan II response, DMSO zero;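 active means activation above a per-plate cutoff, the mean activation of sample wells on that plate plus 3 SD, cut at about 8% in these data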
HTR2A ag – mouse HTR2A agonism via beta-arrestin recruitment; P35363; CHO-K1 mHTR2A beta-arrestin complementation, luminescence; percent of 30 µM serotonin response; activation, % at 7.6 µM; 0.66% of 360,000 active;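 active means activation above a run cutoff, the mean activation of all tested compounds plus 3 SD, cut at about 14% in these data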;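 further: 0% = plate median of compound wells and 100% = 30 µM serotonin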
Target sequence (P35363 whole entry, looked up): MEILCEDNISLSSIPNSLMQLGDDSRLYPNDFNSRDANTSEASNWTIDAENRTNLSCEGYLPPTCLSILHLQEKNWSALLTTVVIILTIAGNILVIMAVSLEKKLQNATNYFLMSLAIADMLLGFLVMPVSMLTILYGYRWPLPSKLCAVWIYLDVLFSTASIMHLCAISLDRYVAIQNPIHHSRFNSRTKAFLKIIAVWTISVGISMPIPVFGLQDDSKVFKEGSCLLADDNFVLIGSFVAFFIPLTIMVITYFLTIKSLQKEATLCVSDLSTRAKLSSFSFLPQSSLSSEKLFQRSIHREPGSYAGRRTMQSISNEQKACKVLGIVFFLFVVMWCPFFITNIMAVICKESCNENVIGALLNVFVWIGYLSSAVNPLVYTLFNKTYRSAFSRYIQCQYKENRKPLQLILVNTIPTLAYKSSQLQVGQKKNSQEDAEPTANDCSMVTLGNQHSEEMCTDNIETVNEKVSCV
Hep lipid conf – hepatic lipid droplet formation inhibition, confirmed. shares compounds with Lipid droplet. AML12 mouse hepatocytes, BODIPY lipid droplet imaging; droplets induced with 100 µM oleic acid. inhibition, % at 5.2 µM. 65% of 870 active;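 active means inhibition of lipid droplet metric at least 50%, with more than 300 cells in each of four replicates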;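 further: plate controls were DMSO with oleic acid for no effect and 5 µM Triacsin-C for full effect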
AML12 cytotox – counter-screen for cytotoxicity in AML12 mouse hepatocytes; shares compounds with Lipid droplet; DAPI nuclear morphology cytotoxicity imaging; active compounds read high; cells fed 100 µM oleate overnight; z-score at 5 µM; 3% of 870 active; in the data active means z-score above about 6.3;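 further: compound exposure lasted overnight at 37 °C before fixation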
AML12 tox ATP – AML12 hepatocyte cytotoxicity, confirmed | AML12 mouse hepatocyte viability, ATP luminescence; cells loaded with 100 µM oleic acid | 530 tested, under 10 active | cytotoxicity, % at 50 µM | shares compounds with Lipid droplet;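 active means cytotoxicity above 50% in each of four replicates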;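 further: compound exposure lasted overnight at 37 °C before the ATP read; 0% = DMSO-treated cells and 100% = wells with no cells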
Numbers without * were called inactive; / = not tested or not shown.

SMILES	MC4R antag cAMP	Lipid droplet	NTR1 agonist	PREPL inh	MC4R barr agon	HTR2A ag	Hep lipid conf	AML12 cytotox	AML12 tox ATP
O=C(COC(=O)COc1ccc(Cl)cc1Cl)Nc1cccnc1Cl	-3	50*	4	6	0	4	12	-1	/
CCOc1ccc(CCNC(=O)COC(=O)c2ccc(OC)c(OC)c2OC)cc1OCC	15	77*	2	5	-1	4	109*	-0.68	10
CCCC1Oc2ccccc2C(=O)N(CC(=O)c2ccc3c(c2)OCCO3)C1=O (configuration not stated)	-1	-14	5	-3	-2	5	/	/	/
O=C(Nc1ccc([N+](=O)[O-])cn1)c1cc(-c2cccc(Br)c2)nc2ccccc12	6	64*	2	-4	1	10	64*	-0.17	10
CCOc1ccc(CCNC(=O)COC(=O)/C=C/c2ccc(OC)c(OC)c2)cc1OCC	0	94*	0	0	-2	2	109*	-0.73	7
Cc1ccc(C(=O)Nc2ccccc2C(=O)NCc2cccnc2)cc1	-2	51*	1	-1	-4	12	96*	-0.97	22
CCOC(=O)CSC1=NN2CCS(=O)(=O)N=C2S1	-8	10	0	4	1	6	/	/	/
O=C(O)c1ccc(N/N=C/C=C/c2ccccc2[N+](=O)[O-])cc1	-9	0	-1	9	-3	3	/	/	/
CCCN1C(=O)/C(=C/c2c(N3CCNC(=O)C3CC(=O)OCC)nc3c(C)cccn3c2=O)SC1=S (configuration not stated)	29*	74*	0	14	0	3	58*	0.065	/
CC(=O)Nc1cccc(NC(=O)CSc2ncc(C(=O)Nc3ccc(F)cc3)c(=O)n2C)c1	25	/	1	-31	1	4	/	/	/
CCOc1ccc(CCNC(=O)COC(=O)c2cc(OC)cc(OC)c2)cc1OCC	13	61*	3	6	-2	3	94*	-0.87	7
O=C(NCc1ccc(OC(F)(F)F)cc1)C1CC(c2ccc(C(F)(F)F)cc2)=NO1 (configuration not stated)	5	/	1	-11	5	6	/	/	/
COc1ccc(Cl)c(NC(=O)C/C(C)=N/NC(=O)CCc2ccccc2)c1	6	122*	2	-13	1	0	99*	-0.55	12
CCCn1c(N)c(N(CCOC)C(=O)CSCC(=O)Nc2ccc(OC)cc2)c(=O)[nH]c1=O	0	/	1	6	-2	7	/	/	/
Cc1cc(NC(=O)COC(=O)c2ccccc2O)no1	8	/	1	3	1	9	/	/	/
Cc1cccc(S(=O)C(c2ccccc2)c2ccccc2)c1 (configuration not stated)	6	/	/	/	-1	0	/	/	/
Cc1ccc(C(=O)C2C(=O)C3CCC2C3)cc1 (configuration not stated)	6	/	/	/	-2	-4	/	/	/
CCCn1nc2cc(C(=O)NCc3ccc(OC(F)(F)F)cc3)ccc2c1OCC	-4	67*	2	2	-1	-8	98*	-0.66	6
CCOc1ccc(CCNC(=O)C2CC(=O)N(Cc3ccc(OC)cc3)C2)cc1OCC (configuration not stated)	3	57*	1	4	-2	-3	93*	-0.16	16
Cc1ccc2nc(=O)c(NNc3ccccc3)cnc2c1	-7	52*	4	12	2	0	59	3.8	46
Cc1ccc(NC(=O)CCCc2c[nH]c3ccccc23)nc1	7	83*	0	-2	-4	-2	-3	0.54	/
CCn1cc(C(=O)NCCCN(CC(C)C)CC(C)C)c(=O)c2cc(S(=O)(=O)N(C)C3CCCCC3)ccc21	18	69*	8	8	-1	-2	24	-0.027	/
CCOc1ccc(C(=O)OCC(=O)Nc2nc(OC)cc(OC)n2)cc1OCC	-4	64*	4	-1	0	0	102*	-0.56	15
Cc1ccc(OCCN2CCC2(C)C(=O)Nc2ccc3c(c2)OCO3)cc1 (configuration not stated)	2	/	/	/	-2	-7	/	/	/
COc1ccccc1-c1c(C(F)(F)F)oc2cc(OC(=O)c3cccc([N+](=O)[O-])c3C)ccc2c1=O	15	/	-5	-2	-3	-1	/	/	/
SMILES	MC4R antag cAMP	Lipid droplet	NTR1 agonist	PREPL inh	MC4R barr agon	HTR2A ag	Hep lipid conf	AML12 cytotox	AML12 tox ATP
COc1cc(/C=C2/CCCC(C(=O)C(F)(F)F)=C2O)ccc1O	-2	0	3	1	-2	-2	/	/	/
CCOc1ccc(CCNC(=O)c2cc(C)nc3ccccc23)cc1OCC	-2	62*	1	4	-2	-4	71*	0.041	17
FC(F)(F)c1ccc(Cl)c(NC(=S)N/N=C/c2ccccc2C(F)(F)F)c1	7	52*	5	-7	1	-7	104*	0.61	1
O=C(NCC1(c2ccccc2)CCCC1)c1ccc(Br)o1	4	5	3	-6	2	-3	/	/	/
Cc1cc(=O)oc2cc(NC(=O)c3ccccc3OC(F)F)ccc12	-8	-11	0	28	-3	-3	/	/	/
COc1ccc(CN(C)C(=O)C2CCN(C(=O)Nc3ccccc3)CC2)cc1	0	/	1	-2	-3	10	/	/	/
C[C@@H]1CN([C@@H](C)CO)C(=O)CCCn2nncc2CO[C@H]1CN(C)S(=O)(=O)c1ccccc1C#N	3	/	/	/	-2	-1	/	/	/
CCOC(=O)c1c(C)[nH]c(N=Nc2ccccc2)c1C	2	36	11	-3	-1	2	/	/	/
Cc1cc(C)cc(NCc2ccncc2)c1	11	-2	1	1	-2	-2	/	/	/
COc1ccc(OC)c(NC(=O)CCCNC(=O)c2ccc(Cl)cc2)c1	15	58*	-1	4	1	-5	73*	-0.56	15
CC(C)Oc1ccc(C(=O)OC(C)C(=O)NC2CCCCC2C)cc1 (configuration not stated)	-2	52*	1	5	4	3	102*	0.7	12
Oc1[nH]c2ccccc2c1N=Nc1nc(Nc2ccccc2)nc(N2CCOCC2)n1	28*	60*	16	-14	1	-3	84	20*	/
CCCc1cc(N2CCCC2)n2nc(C)c(-c3ccccc3)c2n1	15	60*	7	4	1	6	99*	0.31	-12
O=C(Nc1ccccc1O)c1ccc(Cl)cc1	-4	/	0	-4	-2	-2	/	/	/
CC(C)CCNC(=O)CN(C(=O)CCC(=O)Nc1ccccn1)c1ccc(F)c(Cl)c1	-5	27	-1	0	-3	-6	/	/	/
